Ki and Ratio Ki data for 23 molecules are collected here from ChEMBL document CHEMBL2177027, “Exploring the directionality of 5-substitutions in a new series of 5-alkylaminopyrazolo[4,3-e]1,2,4-triazolo[1,5-c]pyrimidine as a strategy to design novel human a(3) adenosine receptor antagonists” (J Med Chem, 2012).

Each structure is given as a SMILES string. Some results are limits rather than exact numbers.

One assay concerns the target T1, Adenosine receptor A3 (Homo sapiens, UniProt P0DMS8).
T1 sequence (P0DMS8 whole entry): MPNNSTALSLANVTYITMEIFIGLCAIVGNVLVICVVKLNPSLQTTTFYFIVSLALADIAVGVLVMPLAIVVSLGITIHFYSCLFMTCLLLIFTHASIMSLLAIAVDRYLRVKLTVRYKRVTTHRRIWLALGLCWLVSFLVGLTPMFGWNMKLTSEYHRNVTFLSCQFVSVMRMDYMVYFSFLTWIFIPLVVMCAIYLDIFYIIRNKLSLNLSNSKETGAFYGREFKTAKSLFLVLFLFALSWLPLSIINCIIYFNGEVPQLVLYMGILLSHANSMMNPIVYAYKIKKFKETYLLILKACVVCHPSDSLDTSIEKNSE
As to the kind of experiment: Displacement of [3H]NECA from human adenosine A3 receptor expressed in CHO cell membrane. Type of assay: cell membranes. An outline of the steps:
(§1)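 CHO cells stably transfected with the human receptor subtype. Membranes were prepared by a 1000g spin to clear fragments and nuclei, then pelleted from the supernatant at 100 000g. Pellet was resuspended in the respective binding buffer, frozen in liquid nitrogen and stored until radioligand competition binding.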
A general note: Displacement assays read how much labelled ligand stays bound in the presence of the test substance.

A short description of assay [1]: Selectivity ratio of Ki for human adenosine A1 receptor expressed in CHO cell membrane to Ki for human adenosine A2A receptor expressed in CHO cell membrane. The assay is classed as cell-based.
Assay [2] is described as follows: Selectivity ratio of Ki for human adenosine A2A receptor expressed in CHO cell membrane to Ki for human adenosine A3 receptor expressed in CHO cell membrane. Type of assay: cell-based.
Another assay has as its target T2, Adenosine receptor A2b (Homo sapiens, UniProt P29275).
T2 sequence (P29275 whole entry): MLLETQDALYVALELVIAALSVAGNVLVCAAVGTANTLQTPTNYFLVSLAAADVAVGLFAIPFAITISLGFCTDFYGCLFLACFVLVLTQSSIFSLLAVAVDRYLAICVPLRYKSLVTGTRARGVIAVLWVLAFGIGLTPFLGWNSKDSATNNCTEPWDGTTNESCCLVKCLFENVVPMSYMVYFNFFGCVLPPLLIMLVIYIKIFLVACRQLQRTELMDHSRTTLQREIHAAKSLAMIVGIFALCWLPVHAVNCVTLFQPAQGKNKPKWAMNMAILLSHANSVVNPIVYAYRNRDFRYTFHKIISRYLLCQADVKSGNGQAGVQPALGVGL
The experiment in a line: Antagonist activity at human adenosine A2B receptor expressed in CHO cells assessed as NECA-induced adenylate cyclase activity. Type of assay: functional, cell-based. The procedure, abridged: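 Membranes from stably transfected CHO cells made with a single high-speed spin of the homogenate. Incubated 20 min with about 150 000 cpm [α-³²P]ATP in mixture lacking EDTA and NaCl. IC50 taken from concentration-dependent inhibition of NECA-stimulated adenylyl cyclase using Hill equation.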

For assay [3], the target named is Adenosine receptors; A1 & A3 (Homo sapiens) (UniProt P30542+P0DMS8). As to the kind of experiment: Selectivity ratio of Ki for human adenosine A1 receptor expressed in CHO cell membrane to Ki for human adenosine A3 receptor expressed in CHO cell membrane. The assay is classed as cell-based.
Another assay concerns the target Adenosine receptor A2a (Homo sapiens, UniProt P29274). The experiment in a line: Displacement of [3H]NECA from human adenosine A2A receptor expressed in CHO cell membrane. The assay is classed as cell membranes. The procedure, abridged: as §1
For a further assay, the target named is T3, Adenosine receptor A1 (Homo sapiens, UniProt P30542).
T3 sequence (P30542 whole entry): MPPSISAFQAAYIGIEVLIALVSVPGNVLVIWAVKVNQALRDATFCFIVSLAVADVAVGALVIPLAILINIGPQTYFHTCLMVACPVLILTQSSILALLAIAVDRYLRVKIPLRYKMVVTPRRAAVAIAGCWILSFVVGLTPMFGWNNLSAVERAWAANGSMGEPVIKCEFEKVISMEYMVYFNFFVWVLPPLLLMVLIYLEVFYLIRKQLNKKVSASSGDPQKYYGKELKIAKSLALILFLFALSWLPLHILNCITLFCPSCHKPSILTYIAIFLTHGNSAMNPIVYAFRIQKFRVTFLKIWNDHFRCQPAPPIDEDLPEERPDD
As to the kind of experiment: Displacement of [3H]CCPA from human adenosine A1 receptor expressed in CHO cell membrane. Type of assay: cell membranes. An outline of the steps:
as §1

Chain of Adenosine receptor A2a (P29274 whole entry): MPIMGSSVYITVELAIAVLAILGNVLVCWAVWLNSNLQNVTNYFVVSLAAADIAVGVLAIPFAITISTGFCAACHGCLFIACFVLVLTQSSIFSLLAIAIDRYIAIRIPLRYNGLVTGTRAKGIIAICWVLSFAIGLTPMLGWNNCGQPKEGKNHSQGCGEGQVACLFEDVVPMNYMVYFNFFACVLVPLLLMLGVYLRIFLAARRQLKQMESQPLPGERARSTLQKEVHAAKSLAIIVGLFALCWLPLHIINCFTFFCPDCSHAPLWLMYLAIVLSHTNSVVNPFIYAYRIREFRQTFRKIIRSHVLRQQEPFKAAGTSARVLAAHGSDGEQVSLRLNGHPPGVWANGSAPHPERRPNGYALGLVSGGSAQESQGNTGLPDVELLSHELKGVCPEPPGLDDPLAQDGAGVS

With `Cn1cc2c(nc(NC(C)(C)CC(C)(C)C)n3nc(-c4ccco4)nc23)n1`, the Ki on Adenosine receptor A3 is 0.13 µM; at Adenosine receptor A2b, greater than 10 µM; on Adenosine receptor A2a, 3.23 µM; on Adenosine receptor A1, 0.982 µM. Besides, the Ratio Ki worked out at 0.3 in assay [1], 24.8 in assay [2] and 7.55 in assay [3].

Turning to `COc1ccc(CNc2nc3nn(C)cc3c3nc(-c4ccco4)nn23)cc1`, the Ki is 0.00692 µM on Adenosine receptor A3, 9.84 µM on Adenosine receptor A2b, 0.177 µM at Adenosine receptor A2a and 0.442 µM at Adenosine receptor A1. Further, the Ratio Ki turned out to be 2.5 in assay [1], 25.6 in assay [2] and 63.9 in assay [3].

On to `CCN(CCO)c1nc2nn(C)cc2c2nc(-c3ccco3)nn12`, for which the inhibition constant Ki was 1.36 µM on Adenosine receptor A3, greater than 10 µM on Adenosine receptor A2b, 6.43 µM on Adenosine receptor A2a and 15 µM on Adenosine receptor A1. Moreover, the Ratio Ki in assay [1] was 2.33; in assay [2], 4.73; in assay [3], 11.

As for `Cn1cc2c(nc(N(Cc3ccccc3)Cc3ccccc3)n3nc(-c4ccco4)nc23)n1`, the inhibition constant Ki is 0.404 µM on Adenosine receptor A3, greater than 10 µM on Adenosine receptor A2b, 1.15 µM on Adenosine receptor A2a and 0.711 µM at Adenosine receptor A1. In addition, the Ratio Ki is 0.62 in assay [1], 2.85 in assay [2] and 1.76 in assay [3].

On to `CCN(CC)c1nc2nn(C)cc2c2nc(-c3ccco3)nn12`, for which the Ki on Adenosine receptor A3 was 0.0963 µM; at Adenosine receptor A2b it was greater than 10 µM; at Adenosine receptor A2a, 0.798 µM; at Adenosine receptor A1, 1.45 µM. For the same molecule, the Ratio Ki in assay [1] worked out at 1.82; in assay [2], 8.29; in assay [3], 15.1.

Consider `CN(C)c1nc2nn(C)cc2c2nc(-c3ccco3)nn12`, for which the Ki is 0.394 µM at Adenosine receptor A3, greater than 10 µM at Adenosine receptor A2b, 1.03 µM at Adenosine receptor A2a and 4.76 µM at Adenosine receptor A1. Also, the Ratio Ki came out at 4.62 in assay [1], 2.61 in assay [2] and 12.1 in assay [3].

For the molecule `Cn1cc2c(nc(N3CCCC3)n3nc(-c4ccco4)nc23)n1`, the Ki is 0.0355 µM on Adenosine receptor A3, greater than 10 µM at Adenosine receptor A2b, 0.132 µM on Adenosine receptor A2a and 0.328 µM on Adenosine receptor A1. Moreover, the values for the Ratio Ki in assay [1], in assay [2] and in assay [3] were 2.48, 3.72 and 9.24, respectively.

With `COc1ccc(CNc2nc3nn(C)cc3c3nc(-c4ccco4)nn23)cc1OC`, the Ki on Adenosine receptor A3 was 0.0211 µM; on Adenosine receptor A2b, greater than 3 µM; at Adenosine receptor A2a, 0.0641 µM; on Adenosine receptor A1 it was 2.72 µM. In addition, the Ratio Ki in assay [1] came out at 42.3; in assay [2], 3.04; in assay [3], 129.

Turning to `Cn1cc2c(nc(NC(c3ccccc3)c3ccccc3)n3nc(-c4ccco4)nc23)n1`, the Ki was 0.00083 µM on Adenosine receptor A3, greater than 10 µM on Adenosine receptor A2b, 0.9 µM at Adenosine receptor A2a and 0.169 µM on Adenosine receptor A1. For the same molecule, the Ratio Ki in assay [1] came out at 0.19; in assay [2] it was 1080; in assay [3], 204.

Turning to `CC(CCc1ccccc1)Nc1nc2nn(C)cc2c2nc(-c3ccco3)nn12` (stereo unspecified), the Ki on Adenosine receptor A3 is 0.0378 µM; at Adenosine receptor A2b it was 5.26 µM; at Adenosine receptor A2a, 0.147 µM; on Adenosine receptor A1, 0.133 µM. Besides, the results for the Ratio Ki in assay [1], in assay [2] and in assay [3] were 0.9, 3.89 and 3.52, respectively.

As for `COc1ccc(CCNc2nc3nn(C)cc3c3nc(-c4ccco4)nn23)cc1OC`, the Ki is 0.0376 µM on Adenosine receptor A3, 3.88 µM on Adenosine receptor A2b, 0.0925 µM at Adenosine receptor A2a and 1.58 µM at Adenosine receptor A1. In addition, the Ratio Ki in assay [1] is 17.1; in assay [2], 2.46; in assay [3], 42.

On to `Cc1ccc(CNc2nc3nn(C)cc3c3nc(-c4ccco4)nn23)cc1`, for which the Ki on Adenosine receptor A3 amounted to 0.00107 µM; on Adenosine receptor A2b, 3.94 µM; on Adenosine receptor A2a, 0.117 µM; on Adenosine receptor A1, 0.538 µM. Also, the Ratio Ki stood at 4.6 in assay [1], 109 in assay [2] and 503 in assay [3].

`C[C@H](Nc1nc2nn(C)cc2c2nc(-c3ccco3)nn12)c1ccccc1`: the Ki at Adenosine receptor A3 was 0.0003 µM; at Adenosine receptor A2b, 5.29 µM; at Adenosine receptor A2a, 0.0552 µM; on Adenosine receptor A1, 0.338 µM. The Ratio Ki stood at 6.12 in assay [1], 184 in assay [2] and 1130 in assay [3].

As to `Cn1cc2c(nc(NCc3ccc(C(F)(F)F)cc3)n3nc(-c4ccco4)nc23)n1`, the Ki is 0.0149 µM on Adenosine receptor A3, greater than 3 µM at Adenosine receptor A2b, 0.245 µM on Adenosine receptor A2a and 1.23 µM at Adenosine receptor A1. For the same molecule, the Ratio Ki turned out to be 5.02 in assay [1], 16.4 in assay [2] and 82.5 in assay [3].

For the molecule `CN1CCN(c2nc3nn(C)cc3c3nc(-c4ccco4)nn23)CC1`, the Ki at Adenosine receptor A3 is 1.33 µM; at Adenosine receptor A2b it was greater than 10 µM; at Adenosine receptor A2a it was 7.69 µM; on Adenosine receptor A1 it was 15.2 µM. Besides, the Ratio Ki stood at 1.98 in assay [1], 5.78 in assay [2] and 11.4 in assay [3].

For `Cn1cc2c(nc(NCCCO)n3nc(-c4ccco4)nc23)n1`, the Ki was determined as 0.241 µM at Adenosine receptor A3, 9.3 µM at Adenosine receptor A2b, 0.155 µM on Adenosine receptor A2a and 0.212 µM at Adenosine receptor A1. The values for the Ratio Ki in assay [1], in assay [2] and in assay [3] were 1.37, 0.64 and 0.88, respectively.

Regarding `Cn1cc2c(nc(NC(CO)CO)n3nc(-c4ccco4)nc23)n1`, the inhibitory constant (Ki) at Adenosine receptor A3 is 0.536 µM; on Adenosine receptor A2b, greater than 10 µM; on Adenosine receptor A2a, 0.597 µM; at Adenosine receptor A1 it was 0.639 µM. In addition, the figures for the Ratio Ki in assay [1], in assay [2] and in assay [3] were 1.07, 1.11 and 1.19, respectively.

For the molecule `Cn1cc2c(nc(N3CCOCC3)n3nc(-c4ccco4)nc23)n1`, the Ki was 0.514 µM at Adenosine receptor A3, greater than 10 µM on Adenosine receptor A2b, 1.67 µM on Adenosine receptor A2a and 2.42 µM at Adenosine receptor A1. Further, the results for the Ratio Ki in assay [1], in assay [2] and in assay [3] were 1.45, 3.25 and 4.71, respectively.

For the molecule `Cn1cc2c(nc(NCc3ccc(Cl)cc3)n3nc(-c4ccco4)nc23)n1`, the Ki turned out to be 0.00199 µM on Adenosine receptor A3, 2.62 µM on Adenosine receptor A2b, 0.0754 µM at Adenosine receptor A2a and 0.322 µM at Adenosine receptor A1. For the same molecule, the figures for the Ratio Ki in assay [1], in assay [2] and in assay [3] were 4.27, 37.9 and 162, respectively.

As for `Cn1cc2c(nc(NCc3ccccc3)n3nc(-c4ccco4)nc23)n1`, the Ki at Adenosine receptor A3 was 0.00249 µM; at Adenosine receptor A2b it was 3.33 µM; on Adenosine receptor A2a it was 0.091 µM; on Adenosine receptor A1, 0.527 µM. Further, the Ratio Ki in assay [1] is 5.79; in assay [2] it was 36.5; in assay [3], 212.

Turning to `CC(O)CNc1nc2nn(C)cc2c2nc(-c3ccco3)nn12` (stereo unspecified), the Ki was 0.356 µM on Adenosine receptor A3, greater than 3 µM on Adenosine receptor A2b, 0.136 µM at Adenosine receptor A2a and 0.375 µM on Adenosine receptor A1. Also, the Ratio Ki amounted to 2.76 in assay [1], 0.38 in assay [2] and 1.05 in assay [3].

Regarding `Cn1cc2c(nc(Cl)n3nc(-c4ccco4)nc23)n1`, the Ki was 0.367 µM on Adenosine receptor A3, greater than 10 µM on Adenosine receptor A2b, 29.9 µM on Adenosine receptor A2a and 6.56 µM at Adenosine receptor A1. The values for the Ratio Ki in assay [1], in assay [2] and in assay [3] were 0.22, 81.5 and 17.9, respectively.

Take `Cn1cc2c(nc(NCc3ccc(F)cc3)n3nc(-c4ccco4)nc23)n1`: the Ki was determined as 0.00493 µM at Adenosine receptor A3, 3.18 µM on Adenosine receptor A2b, 0.0875 µM on Adenosine receptor A2a and 0.823 µM on Adenosine receptor A1. Moreover, the Ratio Ki in assay [1] stood at 9.41; in assay [2] it was 17.8; in assay [3] it was 167.

Broadly, the Ki is the dissociation constant of the complex between target and ligand, obtained from inhibition or displacement.
